# Laboratory results taken from ChEMBL document CHEMBL2146441, “2,6-Disubstituted imidazo[2,1-b][1,3,4]thiadiazoles: search for anticancer agents” (2012).
# Experiments:
# Format in all cases: functional
# [1] = test system: NCI-H522; assay: Cytotoxicity against human NCI-H522 cells assessed as cell growth at 10^-5 M after 48 hrs by SRB assay; details: NCI-H522, 48 h, read-out: Activity
# [2] = test system: KM12; assay: Cytotoxicity against human KM12 cells assessed as cell growth at 10^-5 M after 48 hrs by SRB assay; details: KM12, 48 h, read-out: Activity
# [3] = test system: SNB-75; assay: Cytotoxicity against human SNB75 cells assessed as cell growth at 10^-5 M after 48 hrs by SRB assay; details: SNB-75, 48 h, read-out: Activity
# [4] = test system: M14; assay: Cytotoxicity against human M14 cells assessed as cell growth at 10^-5 M after 48 hrs by SRB assay; details: M14, 48 h, read-out: Activity
# [5] = test system: SK-MEL-28; assay: Cytotoxicity against human SK-MEL-28 cells assessed as cell growth at 10^-5 M after 48 hrs by SRB assay; details: SK-MEL-28, 48 h, read-out: Activity
# [6] = test system: UACC-257; assay: Cytotoxicity against human UACC257 cells assessed as cell growth at 10^-5 M after 48 hrs by SRB assay; details: UACC-257, 48 h, read-out: Activity
# [7] = test system: TK-10; assay: Cytotoxicity against human TK10 cells assessed as cell growth at 10^-5 M after 48 hrs by SRB assay; details: TK-10, 48 h, read-out: Activity
# [8] = test system: PC-3; assay: Cytotoxicity against human PC3 cells assessed as cell growth at 10^-5 M after 48 hrs by SRB assay; details: PC-3, 48 h, read-out: Activity
# [9] = test system: CAKI-1; assay: Growth inhibition of human Caki1 cells after 48 hrs by SRB assay; details: CAKI-1, 48 h
# Summary of the method: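 Same 48 h NCI-60 five-dose SRB protocol. Adherent lines were fixed with cold TCA at 10% final; suspension lines such as CCRF-CEM were fixed with 16% final TCA. Stain was 0.4% SRB in 1% acetic acid for 10 min, solubilized in 10 mM Tris base and read at 515 nm. GI50 came from log concentration–growth curves, solving [(Ti−Tz)/(C−Tz)]×100 = 50.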
# [10] = test system: TK-10; assay: Growth inhibition of human TK10 cells after 48 hrs by SRB assay; details: TK-10, 48 h; for CC50: read-out: LC50 (the source's name)
# Summary of the method: (§1)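 Adherent NCI-60 lines grown in RPMI 1640 with 5% FBS, seeded at 5000–40,000 cells/well, and preincubated 24 h at 37 °C, 5% CO2. Compound, stocked in DMSO, given either once at 10^-5 M or at five 10-fold dilutions for 48 h. Cells fixed with cold TCA (final 10%), stained with 0.4% SRB, and read at 515 nm. GI50 taken as 50% reduction in net protein increase versus time-zero and control plates.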
# [11] = test system: MCF7; assay: Growth inhibition of human MCF7 cells after 48 hrs by SRB assay; details: MCF7, 48 h; summary of the method: as §1
# [12] = test system: SF-539; assay: Cytotoxicity against human SF539 cells assessed as cell growth at 10^-7 M after 48 hrs by SRB assay; details: SF-539, 48 h, read-out: Activity
# [13] = test system: SK-MEL-28; assay: Cytotoxicity against human SK-MEL-28 cells assessed as cell growth at 10^-7 M after 48 hrs by SRB assay; details: SK-MEL-28, 48 h, read-out: Activity
# [14] = test system: EKVX; assay: Cytotoxicity against human EKVX cells assessed as cell growth at 10^-4 M after 48 hrs by SRB assay; details: read-out: Activity
# Summary of the method: (§2)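 NCI-60 screen: lines kept in RPMI 1640 with 5% FBS, seeded at 5000–40,000 cells/well by doubling time, preincubated 24 h at 37 °C in 5% CO2. Time-zero plates TCA-fixed at drug addition. DMSO stocks diluted in medium, 48 h exposure. Fixation in cold TCA (final 10% adherent, 16% suspension), 0.4% SRB stain, solubilised in 10 mM Tris base, A515. Percent growth computed against control and time-zero.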
# [15] = test system: NCI-H460; assay: Cytotoxicity against human NCI-H460 cells assessed as cell growth at 10^-4 M after 48 hrs by SRB assay; details: NCI-H460, 48 h, read-out: Activity
# [16] = test system: SW-620; assay: Cytotoxicity against human SW620 cells assessed as cell growth at 10^-4 M after 48 hrs by SRB assay; details: SW-620, 48 h, read-out: Activity
# [17] = test system: SF-268; assay: Cytotoxicity against human SF268 cells assessed as cell growth at 10^-4 M after 48 hrs by SRB assay; details: SF-268, 48 h, read-out: Activity
# [18] = test system: OVCAR-4; assay: Cytotoxicity against human OVCAR4 cells assessed as cell growth at 10^-4 M after 48 hrs by SRB assay; details: OVCAR-4, 48 h, read-out: Activity
# [19] = test system: COLO; assay: Cytotoxicity against human COLO […] cells assessed as cell growth at 10^-8 M after 48 hrs by SRB assay; details: read-out: Activity; summary of the method: as §2
# [20] = test system: SF-268; assay: Cytotoxicity against human SF268 cells assessed as cell growth at 10^-8 M after 48 hrs by SRB assay; details: SF-268, 48 h, read-out: Activity
# [21] = test system: SNB-19; assay: Cytotoxicity against human SNB19 cells assessed as cell growth at 10^-8 M after 48 hrs by SRB assay; details: SNB-19, 48 h, read-out: Activity
# [22] = test system: A498; assay: Cytotoxicity against human A498 cells assessed as cell growth at 10^-8 M after 48 hrs by SRB assay; details: A498, 48 h, read-out: Activity; summary of the method: as §2
# [23] = test system: CAKI-1; assay: Cytotoxicity against human Caki1 cells assessed as cell growth at 10^-8 M after 48 hrs by SRB assay; details: CAKI-1, 48 h, read-out: Activity; summary of the method: as §2
# [24] = Cytotoxicity against human […] cells assessed as cell growth at 10^-6 M after 48 hrs by SRB assay; details: 48 h, read-out: Activity
# [25] = test system: EKVX; assay: Cytotoxicity against human EKVX cells assessed as cell growth at 10^-6 M after 48 hrs by SRB assay; details: read-out: Activity; summary of the method: as §2
# [26] = test system: NCI-H522; assay: Cytotoxicity against human NCI-H522 cells assessed as cell growth at 10^-6 M after 48 hrs by SRB assay; details: NCI-H522, 48 h, read-out: Activity
# [27] = test system: SK-MEL-2; assay: Cytotoxicity against human SK-MEL-2 cells assessed as cell growth at 10^-6 M after 48 hrs by SRB assay; details: SK-MEL-2, 48 h, read-out: Activity
# [28] = test system: SK-OV-3; assay: Cytotoxicity against human SKOV3 cells assessed as cell growth at 10^-6 M after 48 hrs by SRB assay; details: SK-OV-3, 48 h, read-out: Activity
# [29] = test system: PC-3; assay: Cytotoxicity against human PC3 cells assessed as cell growth at 10^-6 M after 48 hrs by SRB assay; details: PC-3, 48 h, read-out: Activity
# [30] = test system: EKVX; assay: Cytotoxicity against human EKVX cells assessed as cell growth at 10^-5 M after 48 hrs by SRB assay; details: read-out: Activity; summary of the method: as §2
SMILES,growth at 10 µM [1] [%],growth at 10 µM [2] [%],growth at 10 µM [3] [%],growth at 10 µM [4] [%],growth at 10 µM [5] [%],growth at 10 µM [6] [%],growth at 10 µM [7] [%],growth at 10 µM [8] [%],GI50 [9] [µM],LC50 (50% lethal concentration) [9] [µM],TGI [9] [µM],GI50 [10] [µM],TGI [10] [µM],CC50 [10] [µM],GI50 [11] [µM],LC50 (50% cell kill) [11] [µM],TGI [11] [µM],growth at 0.1 µM [12] [%],growth at 0.1 µM [13] [%],growth at 100 µM [14] [%],also measured
COc1ccc(-c2nn3cc(-c4cccc(N)c4)nc3s2)cc1,13,37,-24,34,28,63,41,10,0.743,> 100,10.9,7.56,37.4,> 100,2.2,> 100,20.3,100,95,-18,growth at 100 µM [15]: -31%; growth at 100 µM [16]: -5%; growth at 100 µM [17]: -34%; growth at 100 µM [18]: -34%; growth at 0.01 µM [19]: 103%; growth at 0.01 µM [20]: 100%; growth at 0.01 µM [21]: 96%; growth at 0.01 µM [22]: 87%; growth at 0.01 µM [23]: 86%; growth at 1 µM [24]: 55%; growth at 1 µM [25]: 50%; growth at 1 µM [26]: 60%; growth at 1 µM [27]: 79%; growth at 1 µM [28]: 87%; growth at 1 µM [29]: 53%; growth at 10 µM [30]: 2%
COc1ccc(-c2nn3cc(-c4ccc(O)cc4O)nc3s2)cc1,1,21,-66,17,3,36,7,14,2.07,> 100,28.9,3.46,17.4,> 100,1.98,> 100,21.6,101,92,-9,growth at 100 µM [15]: 2%; growth at 100 µM [16]: 6%; growth at 100 µM [17]: -8%; growth at 100 µM [18]: -22%; growth at 0.01 µM [19]: 104%; growth at 0.01 µM [20]: 97%; growth at 0.01 µM [21]: 93%; growth at 0.01 µM [22]: 82%; growth at 0.01 µM [23]: 95%; growth at 1 µM [24]: 69%; growth at 1 µM [25]: 65%; growth at 1 µM [26]: 69%; growth at 1 µM [27]: 85%; growth at 1 µM [28]: 85%; growth at 1 µM [29]: 65%; growth at 10 µM [30]: 15%
